# NPY-Y1 PAM-ag: potentiates or activates human NPY-Y1 receptor; P25929; AID 1304; 220,000 tested, 0.37% active; activation, % at 3.6 µM; NPY-Y1 expressing cells, potentiator/agonist activation; in the data active = activation above about 33%, passing the limit was not always enough;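 note: cells stimulated with NPY at EC10 then isoproterenol at EC100; 0% = low agonist plus stimulus and 100% = saturating agonist plus stimulus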
# NPY Y1 blocker: antagonists of human neuropeptide Y receptor Y1; P25929; inhibition, % at 3.6 µM; 200,000 tested, 1% active; HEK293-CNG Y1 cells, membrane potential fluorescence; NPY at EC95, then isoproterenol;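 active = inhibition above the campaign mean inhibition of all tested compounds plus 3 SD, cut at about 20% in these data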;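 note: 0% = DMSO wells given NPY plus isoproterenol and 100% = isoproterenol alone without NPY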
#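 Material: HEK293 Y1/CNG channel cell line; also added: NPY (25 nM), isoproterenol (1 µM), Ro 20-1724 (25 µM); doses: one concentration, 3.6 µM, in 0.4% DMSO; schedule: compound incubation 1 h at room temperature, readout 45 min post-stimulation; technique: membrane potential fluorescence; measure: fluorescence ratio normalized to % inhibition between controls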
# EP2 antag: EP2 receptor (human) inhibition. inhibition, % at 25 µM. 260,000 tested, 0.52% active. P43116. C6 glioma cells expressing human EP2, cAMP TR-FRET; cells stimulated with saturating PGE2;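 active = percent inhibition above 40 after rounding to a whole number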;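 note: rat C6 glioma host cells with rolipram phosphodiesterase inhibitor present; the protocol text gives 20 µM as final concentration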
# Target sequence (P43116 whole entry, looked up): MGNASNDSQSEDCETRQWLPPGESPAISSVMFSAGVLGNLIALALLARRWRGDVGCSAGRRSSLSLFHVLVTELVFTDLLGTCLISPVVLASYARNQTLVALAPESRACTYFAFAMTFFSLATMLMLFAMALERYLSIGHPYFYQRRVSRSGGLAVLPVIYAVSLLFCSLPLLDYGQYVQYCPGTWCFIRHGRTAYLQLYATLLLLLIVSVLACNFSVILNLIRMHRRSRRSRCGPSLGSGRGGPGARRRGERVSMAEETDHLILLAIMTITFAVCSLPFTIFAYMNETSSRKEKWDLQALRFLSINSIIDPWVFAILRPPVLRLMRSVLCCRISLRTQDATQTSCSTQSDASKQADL
# NPY-Y2 antag: antagonists of human neuropeptide Y receptor Y2 | NPY-Y2 expressing cells, antagonist mode | inhibition, % at 2.7 µM | 140,000 tested, 0.99% active; in the data active = inhibition above about 17%;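 note: 0% = vehicle with agonist challenge and 100% = reference antagonist with challenge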
# NPY2 pot ag: potentiates or activates human NPY-Y2 receptor; 220,000 tested, 0.45% active; cells expressing NPY-Y2, potentiator/agonist read-out; activation, % at 3.6 µM; P49146; in the data active = activation above about 27%;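 note: cells stimulated with NPY near EC25 plus isoproterenol at EC100; 0% = vehicle plus submaximal agonist and 100% = vehicle plus saturating agonist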
# EP2 modulator: EP2 receptor (human) modulation; EP2-expressing cells, cAMP HTRF FRET, PGE2 co-stimulation; 260,000 tested, 0.83% active; P43116; AID 940; induction, % at 25 µM;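 active = compounds whose cAMP rise, as percent of the full-agonist control response, exceeds 60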;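 note: rat C6 glioma line stably carrying human EP2 under a CMV promoter; the protocol text gives 20 µM as final concentration; 100% = response of wells given 1 µM PGE2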
# EP2 cAMP induct: EP2 receptor cAMP induction, counter-screens negative; shares compounds with EP2 modulator; C6 glioma EP2 cells, cAMP HTRF induction; plus low (about EC15) PGE2 agonist; calls only at 20 µM (by protocol); 1,300 tested, 47% active; AID 1080;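 active = cAMP induction above 50% in the main assay while under 30% in all four parallel counter assays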;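 note: rat C6 glioma cells stably expressing human EP2 receptor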
# Starred values were filed as active, the others as inactive; i = inactive; . = no result given; + = active, no number; ! = a repeat was not active. Most compounds without a hit are left out; they make up all but 2.8% or so of the library.
SMILES,NPY-Y1 PAM-ag,NPY Y1 blocker,EP2 antag,NPY-Y2 antag,NPY2 pot ag,EP2 modulator,EP2 cAMP induct
CN(/N=C/C=C/c1ccccc1)C1=NS(=O)(=O)c2ccccc21,11,3,3,2,0,82*,+
Cc1cccc(-c2csc(N)c2C(=O)OC(C)C)c1,2,-2,9,5,12,96*,+
O=C1CCC(c2ccccc2)=NN1Cc1c(F)cccc1Cl,-16,3,2,.,-4,66*,+
Cc1cc(Br)ccc1NC(=O)c1ccccc1-c1ccccc1,-49,13,8,11,-9,44,.
CC1CCN(S(=O)(=O)N2CCN(CC(O)c3ccc4c(c3)CC(C)O4)CC2)CC1 (stereo not drawn),.,.,11,.,.,-86,.
C(=N\Nc1nc(-c2ccccc2)cs1)/c1ccncc1,19,4,26,.,4,-64,.
CCOc1cccc(/C(O)=C2/C(=O)C(=O)N(CCN(C)C)C2c2ccco2)c1 (stereo not drawn),.,.,9,.,.,-21,.
CC1CCCCN1C(=O)Cn1nc(-c2cccs2)cc(N)c1=O (stereo not drawn),.,.,8,.,.,-28,.
Cc1ccc(-c2cc(N)c(=O)n(CC(=O)N3C(C)CCCC3C)n2)o1 (stereo not drawn),.,.,5,.,.,-100,.
O=C(O)COc1ccc2occ(C(=O)c3ccccc3)c2c1,-28,4,6,5,-14,66*,+
COC(=O)c1[nH]c2ccccc2c1NS(=O)(=O)c1ccc(F)c(C)c1,-1,0,4,-1,1,77*,+
CC(=O)NNC(=O)CCC(=O)Nc1ccccc1,-1,-1,8,3,0,14,.
CCCCNCC(=O)Nc1sc(C)c(C)c1C(=O)OCC,-14,9,3,4,-7,53,i
CC(NC(=O)Cc1ccccc1)c1nc(-c2ccncc2)n[nH]1 (stereo not drawn),.,.,9,.,.,21,.
COc1cc(/C=C2/SC(=NCc3ccccc3)N(Cc3ccccc3)C2=O)ccc1O,-6,3,15,-2,-3,45,.
CCOc1ccccc1C(=O)Nc1ccccc1-c1ccccc1,-44,18,6,14,-13,78*,+
CCOc1cc(S(=O)(=O)NCCc2cccc(C)c2)c(OCC)cc1-n1cnnn1,-24,-1,5,1,-11,68*,i
CCOc1ccc2[nH]c(=O)c(CN(Cc3ccc4c(c3)OCO4)C(=O)c3cccc(OC)c3)cc2c1,.,.,24,.,.,-17,.
Cc1ccc2cc(CN(CCCN(C)C)C(=O)Nc3cccc(Cl)c3)c(=O)[nH]c2c1C,.,.,7,.,.,-19,.
CN(C)c1nc(N2CCOCC2)nc(N(c2ccccc2)c2ccccc2)n1,-17,4,9,2,-9,66*,i
Oc1c(Cl)cc(Cl)cc1Sc1cc(Cl)cc(Cl)c1O,35,1,21,14,30,76*!,i
C=C(C)C1Cc2c(C)nn(-c3cccc4ccccc34)c2C1 (stereo not drawn),33,4,4,3,9,60,.
COC(=O)c1sccc1NC(=O)c1cccc(OC)c1,-14,7,14,6,-29,67*,i
CCCCC(=O)Nc1sc2c(c1C(=O)OCC)CCC(C=O)=C2Cl,1,-1,5,3,-1,63*,+
COc1cc(/C=N/Nc2nc3ccccc3s2)cc([N+](=O)[O-])c1O,3,.,5,.,-9,-2,.
SMILES,NPY-Y1 PAM-ag,NPY Y1 blocker,EP2 antag,NPY-Y2 antag,NPY2 pot ag,EP2 modulator,EP2 cAMP induct
Cc1ccc(S(=O)(=O)N2CCN(S(=O)(=O)c3ccc(C)cc3)C2c2ccccc2)cc1,0,2,5,6,-1,25,.
CC(=O)Nc1ccc(C2=NN(c3ccccc3)C(c3cccs3)C2)cc1 (stereo not drawn),12,2,11,.,8,76*,i
Cc1ccc(N=Cc2cc(Cc3ccccc3Cl)cc([N+](=O)[O-])c2O)c(O)c1,-14,-1,10,.,-8,68*,i
Cc1sc2nc(C)n(C3CCN(C(=O)Cc4ccsc4)CC3)c(=O)c2c1C,.,.,8,.,.,4,.
CCCc1nc2ccccc2c(C(=O)OCC(=O)NCc2ccc3c(c2)OCO3)c1CC,-17,9,0,14,-17,18,.
O=c1[nH]c2ccc(Br)cc2c(-c2ccccc2)c1N1CCOCC1,26,2,.,3,10,78*,i
Clc1ccc(-c2nn3c(-c4ccccc4)nnc3s2)cc1,-33,10,5,8,-13,73*,+
COc1ccc(-n2c(SCc3ccc(C)cc3)nnc2-c2ccncc2)cc1,.,.,7,.,.,2,.
CCOC(=O)c1ccc(NC(=O)c2c(C)nc3ccccn23)cc1,.,.,8,.,.,-28,.
CC1(C)Cc2ccccc2-c2nnc(SCC(=O)Nc3ccccc3-c3ccccc3)n21,.,.,10,.,.,-12,.
Cc1cc(SCCC(=O)O)nc2c(C)cccc12,2,6,12,8,-27,82*,i
CCOc1ccc(C(C)=O)cc1CC(C(N)=O)C(N)=O,5,1,.,2,6,69*,i
Cc1cc2cc3c(cc2nc1SCC(=O)Nc1ccccc1F)OCO3,.,.,15,.,.,11,.
CC(C)c1ccc2c(c1)CCC1C(C)(C(N)=O)CCCC21C (stereo not drawn),.,.,5,.,.,52,+
Cc1cc(Nc2ccc(Br)cc2)n2nc(C)nc2n1,-3,4,5,5,-20,88*,i
Cc1cc(C)c2c(=O)n(CC(=O)N3CCC(Cc4ccccc4)CC3)sc2n1,9,3,.,4,-5,0,.
CCN(CC)C(=O)c1nn(-c2ccccc2)c2c1C1CCC2(C)C1(C)C (stereo not drawn),-32,15,7,.,13,72*,i
CC(=O)N1c2ccccc2C(C)(c2ccccc2)CC1(C)C (stereo not drawn),-26,7,8,8,-17,78*,+
O=C(CSc1nnc(-c2ccc(Cl)cc2)n1Cc1ccco1)c1cccs1,-4,9,14,6,-7,70*,+
O=C(O)c1ccc(-c2nc(-c3cccc(C(F)(F)F)c3)cs2)cc1,4,0,7,.,-11,70*,+
N#Cc1c(-c2ccco2)nc(SCc2ccc(F)cc2)[nH]c1=O,-31,1,.,9,-33,75*,i
N#CCSc1nc2sc3c(c2c(=O)n1C1CCCCC1)CCCC3,-24,-1,16,2,-4,73*,+
COc1ccc(-c2ccc(=O)n(CC3CCN(S(C)(=O)=O)CC3)n2)cc1,.,.,.,.,.,-73,.
COC(=O)c1cc(Br)c(=O)n(-c2nccs2)c1,14,1,25,4,15,65*,i

# Screening results: PubChem BioAssay, several laboratories
